High-throughput results deposited in PubChem BioAssay by several laboratories.
PP5 primary – blocks human protein phosphatase 5 activity. P53041. purified PP5c, OMFP substrate fluorescence. inhibition, % at 6.7 µM. 0.18% of 320,000 active. AID 1987;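 active means inhibition above the campaign's mean inhibition across all tested compounds plus 3 SD, cut at about 9.5% in these data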;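 further: 0% = DMSO only and 100% = 100 µM cantharidin control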
NS3 helicase inh – blocks Hepatitis C virus NS3 helicase unwinding | NS3 helicase DNA unwinding, Cy5 molecular beacon fluorescence | 0.56% of 290,000 active | inhibition, % at 10.9 µM;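 active means inhibition above the mean of all tested compounds plus 3 SD, set per campaign, cut at about 35% in these data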;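 further: 0% = DMSO wells and 100% = thioflavine S control wells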
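System: HCV NS3 helicase fragment; control set: DMSO and thioflavine S; technique: Cy5 fluorescence at 0 and 60 min, beacon hairpin quenching; reagent: beacon DNA duplex substrate plus ATP; replicates: singlicate; schedule: 1 h reaction at 25 °C, ATP-initiated; medium: MOPS buffer pH 6.5 with MgCl2, DTT, Tween20, BSA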
DNA FID counter – fluorescent intercalator displacement, NS3 helicase counter-screen; DNA fluorescent intercalator displacement, fluorescence; 0.17% of 290,000 active; inhibition, % at 7.9 µM; in the data active means inhibition above about 37%;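 further: 0% = vehicle and 100% = reference compound; higher means more ethidium bromide displaced from hairpin DNA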
HIF activator – HIF pathway transcriptional activation | U2OS HRE-luciferase reporter, luminescence; normalized: DMSO 0%, desferrioxamine 100% | activation, % at 7.5 µM (by protocol) | 0.32% of 300,000 active;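 active means mean activation of at least 10% of the iron chelator positive control signal, with at least half of replicates also reaching 10%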
PP1 counter – blocks human PP1-alpha phosphatase, a PP5 counter-screen; purified PP1alpha, OMFP fluorescence; inhibition, % at 6.7 µM; AID 2235; 0.9% of 320,000 active;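 active means inhibition above the mean inhibition of all tested compounds plus 3 SD, computed separately for each screening campaign, cut at about 15% in these data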
Target sequence (P62136 whole entry, looked up): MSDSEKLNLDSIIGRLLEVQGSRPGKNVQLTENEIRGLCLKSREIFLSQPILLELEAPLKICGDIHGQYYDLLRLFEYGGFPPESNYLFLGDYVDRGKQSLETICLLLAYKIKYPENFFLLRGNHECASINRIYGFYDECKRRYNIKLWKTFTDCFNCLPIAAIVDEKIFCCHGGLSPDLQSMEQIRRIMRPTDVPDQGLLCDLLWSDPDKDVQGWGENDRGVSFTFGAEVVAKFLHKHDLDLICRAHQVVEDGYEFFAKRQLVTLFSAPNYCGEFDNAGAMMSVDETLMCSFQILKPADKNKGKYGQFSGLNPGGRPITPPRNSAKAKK
An asterisk follows results filed as active; . = no result shown. Only some compounds are listed: those with a hit (about 1.9% of all), similar ones and a draw of the others.

SMILES	PP5 primary	NS3 helicase inh	DNA FID counter	HIF activator	PP1 counter
Cc1cc(C)n(CCC(=O)N/N=C/c2c(O)ccc3ccccc23)n1	1.0	-10.3	-22.1	16.7*	-1.4
CCOc1ccc(-c2ccc(/C=C3/C(=N)N4C=CSC4=NC3=O)o2)c([N+](=O)[O-])c1	4.2	9.9	-14.0	0.3	-1.4
CCCCN(C)S(=O)(=O)c1ccc(C(=O)Nc2nnc(C3=COCCO3)o2)cc1	1.4	-3.2	-34.5	0.0	13.9
CCn1c(=O)n(CC(=O)NCC2CCCO2)c(=O)c2c3c(sc21)COC(C)(C)C3 (stereo not given)	4.1	23.8	-24.4	-0.3	0.7
CC(C)(NS(=O)(=O)OCC(Cl)(Cl)Cl)c1ccccc1	2.1	1.2	-3.4	-0.3	1.4
CN(C)Cc1cc(C(C)(C)c2cc(CN(C)C)c(O)c(CN(C)C)c2)cc(CN(C)C)c1O	-1.5	-1.3	38.1*	.	0.6
CCN(CC)CCNC(=O)c1cc(-c2ccco2)nc2ccccc12	1.0	-11.8	9.7	-0.3	-1.9
CCC1Oc2ccccc2N(CC(=O)Nc2ccccc2OC)C1=O (stereo not given)	2.0	5.4	-13.8	224.9*	-1.4
O=C1NC(=O)/C(=C/c2ccccc2OCc2ccccc2)S1	3.6	6.5	-20.7	-0.6	5.3
CCOc1ccc(-n2c(C)cc(C(=O)NS(=O)(=O)c3ccc(C)cc3)c2C)cc1	0.9	5.9	-10.1	-0.6	-0.9
CCNC(=O)C1CCCN1C(=O)C(CCCN=C(N)N)NC(=O)C(CC(C)C)NC(=O)C(Cc1cn(Cc2ccccc2)cn1)NC(=O)C(Cc1ccc(O)cc1)NC(=O)C(CO)NC(=O)C(Cc1c[nH]c2ccccc12)NC(=O)C(Cc1cnc[nH]1)NC(=O)C1CCC(=O)N1 (stereo not given)	-1.3	-92.2	43.6*	-0.3	-3.0
Cc1ccc(-c2nc(CN(C)C)cc(CN(C)C)c2O)cc1	-1.8	-6.2	5.7	.	-0.8
O=C(/C=C/c1cc[n+](CC(=O)c2ccc3cccc4c3c2CC4)cc1)c1ccc2cccc3c2c1CC3	11.6*	-15.3	4.3	-0.1	46.2*
Nc1nc(Nc2ccccc2)nc(NCc2ccco2)c1[N+](=O)[O-]	4.6	-95.6	5.3	1.1	4.6
COC(=O)C1CCN(S(=O)(=O)c2cc3c4c(c2)CCN4C(=O)CC3)CC1	.	.	.	-1.1	.
Cc1cccc(N2CCN(c3ccc(N4C(=O)CCCC4=O)cc3[N+](=O)[O-])CC2C)c1 (stereo not given)	2.5	-1.4	-3.6	78.8*	-2.3
COc1ccc(C(O)Cn2c(=N)n(CCCN(C)C)c3ccccc32)cc1 (stereo not given)	3.0	-5.8	38.0*	-0.5	-0.3
COc1ccc2cc3cc(C(=O)N4CCN(c5ccccn5)CC4)oc3nc2c1	0.6	-3.5	-31.7	55.6*	3.3
CC1CN(c2ccc(NC(=O)c3ccco3)cc2C(=O)O)CC(C)O1 (stereo not given)	-0.1	-7.3	-1.8	.	-5.5
O=C(Nc1ncn[nH]1)c1cc(S(=O)(=O)Nc2ccc(Cl)cc2)ccc1Cl	2.4	-5.3	-4.0	0.4	3.1
NC(=O)c1sc2nccc(Nc3ccccc3)c2c1N	2.0	-6.5	-1.7	10.5*	0.4
COc1ccccc1NC(=O)c1c(N=Cc2cccc([N+](=O)[O-])c2)cnn1C	1.9	9.7	-1.8	0.4	-5.2
O=[N+]([O-])CC1(n2nc3ccccc3n2)CCCCC1	3.8	.	.	1.5	3.5
COC(CN(C(=O)CCl)C(C(=O)NC1CCCCC1)c1ccc(Cl)cc1)OC (stereo not given)	0.9	11.0	-4.6	63.0*	0.8
Oc1ccc(/C=N/Nc2ccc(C(F)(F)F)cn2)c(O)c1	4.1	-22.2	0.5	14.8*	4.3
SMILES	PP5 primary	NS3 helicase inh	DNA FID counter	HIF activator	PP1 counter
COc1ccc(-n2cnc3cc(NS(=O)(=O)c4ccc(C)cc4)ccc32)cc1	12.1*	-4.3	-23.3	.	0.4
CCN(CC)CCCNc1nc(-c2ccccc2)nc2ccccc12	3.8	23.9	56.6*	0.2	-3.2
COc1cccc2[nH]c3c(=O)n(CCN(C)C)cnc3c12	1.0	.	.	-0.1	-3.3
COc1ccccc1NC(=O)c1sc(Cl)nc1C	-0.3	8.6	-4.0	0.1	-5.2
Cc1ccccc1-c1nn(-c2ccc(F)cc2F)cc1CNCCN(C)C	2.0	-59.4	21.9	-1.9	-1.4
CCOC(=O)CC(=O)N/N=C/c1c(N)n(C)c(=O)n(C)c1=O	0.8	-8.8	-4.8	-0.4	-0.8
Fc1ccccc1NC(=S)Nc1ccc(Br)cc1	3.1	11.0	-16.7	80.5*	-0.3
CCOC(=O)c1sc(NC(=S)NC(=O)C2CC2)cc1C	1.4	-0.6	1.2	72.1*	-0.2
CCOc1cccc(-c2c(C(=O)N/N=C/c3ccc(Br)cc3)nnn2-c2nonc2N)c1	4.6	-10.8	-14.4	10.4*	5.9
O=C(Nc1cc(Sc2ccccn2)cc([N+](=O)[O-])c1)c1ccc([N+](=O)[O-])cc1	4.5	-3.7	8.8	.	15.5*
Cc1ccc(NC(=O)COC(=O)c2ccccc2Nc2ccccc2)cc1	-0.6	18.3	-1.0	-0.4	0.9
CCOC(=O)CSc1ncc(-c2ccc([N+](=O)[O-])cc2)[nH]1	0.4	3.5	3.2	0.0	-0.7
O=C(NC(Cc1ccccc1)C(=O)O)/C(=C\c1ccc(F)cc1)NC(=O)c1ccccc1 (stereo not given)	1.6	12.7	-34.6	-0.3	-1.6
CCOC(=O)c1cnc(-n2nc(C)cc2C)nc1NNc1nc(-c2ccccc2)cc(-c2ccccc2)n1	3.9	0.0	-0.7	18.4*	2.2
COc1cccc(N2C(=NC(=O)CCC3CCCC3)SC3CS(=O)(=O)CC32)c1 (stereo not given)	1.1	0.8	-19.2	0.0	2.2
COc1cccc(/C=N/Nc2nc(Nc3ccc([N+](=O)[O-])cc3)nc(N3CCCC3)n2)c1O	5.5	-64.4	-3.2	-0.4	15.5*
CCOC(=O)c1ccc(N2N=C(C)/C(=C/C=C/c3ccco3)C2=O)cc1	2.3	13.8	-5.7	-0.4	-0.8
O=c1cc(-c2ccccc2Cl)oc2cccc(O)c12	2.3	3.0	-15.4	-0.8	3.2
CC1(C)CC(=O)c2c(nc(SCC(=O)Nc3nsc(-c4ccccc4)n3)c(C#N)c2-c2ccccc2)C1	5.2	-2.3	-3.8	0.0	15.7*
CCOC(=O)c1c(S(=O)(=O)N2CCCC2)c(C)n(C)c1C	0.1	0.8	-6.2	47.6*	2.4
COc1ccccc1CN(C(=O)CCl)C(C(=O)NC1CCCCC1)c1ccncc1 (stereo not given)	3.8	-36.0	-5.3	.	17.0*
